Assay results from PubChem BioAssay AID1027 (Sanford-Burnham Center for Chemical Genomics, 2008).
Out of some 200,000 compounds screened, fewer than 10 were called active.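 Rule for the calls: active = luciferase activation factor, scaled between plate controls, of at least 2 with compound at 10 µM; inactive = the rest.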 A selection follows.

target: Luciferin 4-monooxygenase (Photinus pyralis) (UniProt P08659); experiment: FLuc activators, initial screening, artefact control for FLuc-dependent activation tests, biochemical, ATPlite luminescence (AID 1027); settings: ATPlite luciferase biochemical, 10 min, at 10 µM, active compounds read high, 0 = ATP-free wells, 1 = DMSO control
Outline: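 assay system = Luciferase/luciferin detection reagent, cell-free biochemical luciferase assay | also added = ATP substrate | times = 10 min post-reagent at room temperature | measured by = luminescence from luciferase reaction | measure = luciferase activation, seen as luminescence increase over controls | benchmarks = low control with PBS replacing ATP, high control enzyme plus ATP without compound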

Luciferin 4-monooxygenase (Photinus pyralis), sequence (P08659 whole entry, looked up): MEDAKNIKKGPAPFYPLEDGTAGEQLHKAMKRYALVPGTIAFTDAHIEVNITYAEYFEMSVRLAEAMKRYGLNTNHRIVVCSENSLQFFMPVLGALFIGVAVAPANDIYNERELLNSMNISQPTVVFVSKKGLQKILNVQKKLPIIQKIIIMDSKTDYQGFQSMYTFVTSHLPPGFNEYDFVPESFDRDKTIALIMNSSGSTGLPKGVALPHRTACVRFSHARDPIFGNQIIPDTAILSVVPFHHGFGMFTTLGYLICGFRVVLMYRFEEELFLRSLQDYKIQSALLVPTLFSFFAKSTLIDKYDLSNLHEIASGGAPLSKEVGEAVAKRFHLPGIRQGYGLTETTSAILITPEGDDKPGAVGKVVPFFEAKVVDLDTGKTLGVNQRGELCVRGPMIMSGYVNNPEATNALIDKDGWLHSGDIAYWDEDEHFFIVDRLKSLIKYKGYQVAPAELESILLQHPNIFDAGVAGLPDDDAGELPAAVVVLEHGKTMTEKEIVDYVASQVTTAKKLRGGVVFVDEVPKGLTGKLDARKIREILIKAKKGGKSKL

Activation factor, inactive:
O=C(O)CC(Cc1ccccc1)C(=O)Nc1ccc([N+](=O)[O-])cc1 (stereo not drawn) 1.1, CCC1CCCCN1C(=S)Nc1ccc(C(C)=O)cc1 (stereo not drawn) 1, Cc1ccc(C)c(NC2=NCC(=O)N2c2ccc3c(c2)OCCO3)c1 1.1, COc1ccc(C(=O)Nc2ccc3nc(N4CCCCC4)cc(C)c3c2)cc1OC 1.1, NC(=O)c1ccccc1N(Cc1ccccc1)S(=O)(=O)c1ccccc1 1, Cc1cccc(N2CCC(NCc3c(C(=O)N4CCCCC4)nc4c(C)cccn34)CC2)c1 1, COc1ccc(CCC(=O)OCC(=O)Nc2ccc(C)c(S(=O)(=O)N(C)C)c2)cc1 1, Cc1cccc(N2C(=O)SC(SC(=Nc3ccccc3)Nc3ccccc3)C2=O)c1 (stereo not drawn) 1, Cc1ccc(C(=O)N/C(=C\c2cccs2)C(=O)NCCc2ccccn2)cc1C 1, COc1cccc(CC2(CO)CCCN(CC3=Cc4cc(OC)ccc4OC3)C2)c1 (stereo not drawn) 1.1, Cc1ccc2[nH]c(C)c(CCNC(=O)NC3CCCCC3)c2c1 1, S=C(Nc1cccc(Br)c1)N1CCn2cccc2C1c1cccnc1 (stereo not drawn) 1.1, NS(=O)(=O)c1ccc(N2C(=O)C3C4CC(C(Br)C4Br)C3C2=O)cc1 (stereo not drawn) 1, CCc1ccc(C2N3CC4([N+](=O)[O-])CN2CC([N+](=O)[O-])(C3)C4(C)C)cc1 (stereo not drawn) 1.1, Cc1nnc(SC(C)C(=O)Nc2ccc(S(=O)(=O)NC3CCCCC3)cc2)s1 (stereo not drawn) 1.1, Cc1ccc(C(=O)NC(=S)NCCN2CCOCC2)cc1 1.1, CC(CO)N1CCS(=O)(=O)CC1 (stereo not drawn) 1.1, CC1CCCN(CCOCCOc2ccccc2-c2ccccc2)C1 (stereo not drawn) 1, Cc1noc(C)c1CCC(=O)O 1, CCC1CCCCN1C(=O)CSc1nc2c(c(=O)n(C)c(=O)n2C)n1C (stereo not drawn) 1, C=C(C)c1cccc(C(C)(C)NC(=O)NC2CCCC2)c1 1, COc1ccc(CCCc2nnc(SCc3nc4ccccc4c(=O)[nH]3)n2C)cc1 1.1, CCOC(=O)N1CCN(CCC(=O)Nc2cc(OC)ccc2OC)CC1 1, Cc1ccc2nc(-c3ccc(NC(=O)CN(C)S(=O)(=O)c4ccccc4)cc3)sc2c1 0.7, CC(C)(C)c1ccc(/C=C/C(=O)NC2CCS(=O)(=O)C2)cc1 (stereo not drawn) 0.9, O=C(COC(=O)c1ccccc1)Nc1cccc(S(=O)(=O)N2CCOCC2)c1 1.1, NS(=O)(=O)c1ccc(CNC(=O)c2ccc(Cl)cc2[N+](=O)[O-])cc1 1, CCn1cc(/C=C2/SC(=S)NC2=O)c(C)n1 0.8, COc1cccc(NC(=O)c2nn(-c3ccc(OC)cc3OC)c(=O)c3ccccc23)c1 1, COc1cc(SC#N)ccc1N=Cc1c(C)[nH]n(-c2ccc(C)cc2)c1=O 0.9, CCN=C1S/C(=C\c2cc(Br)ccc2OCC(=O)OCC)C(=O)N1CC 1, CCc1cccc2c(=O)c(C(=O)NCCCOC)c[nH]c12 1, CS(=O)(=O)N(CC(=O)N1CCCC1)Cc1ccccc1 1.1, O=C(NCCNc1ccc([N+](=O)[O-])cc1)c1cccc2c(Br)cccc12 1, Cc1ccc(SCCC(=O)NCc2ccccn2)cc1 1, Oc1ccc(Br)cc1C=Nc1ccc2[nH]ncc2c1 1, CN(CC(=O)Nc1ccc(S(=O)(=O)N2CCCC2)cc1)Cc1ccc(Cl)c(Cl)c1 1, CC(=O)n1c(C=Nc2ccccc2)c(O)c2ccccc21 0.4, CC1Cc2ccccc2N1C1=CC(=O)CC(C)(C)C1 (stereo not drawn) 1.1, Cc1c(NC(=O)CCC2CCCCC2)cc(C(=O)N2CCOCC2)cc1[N+](=O)[O-] 1.1, CCOCCCNCc1cc(Br)ccc1OCC 1, O=C(CSc1ccccn1)Nc1nc2c(ccc3ccccc32)s1 1.1, CCOc1ccc2nc(NC(=O)c3cc([N+](=O)[O-])ccc3N3CCOCC3)sc2c1 1, COc1ccc(-c2nc(CN3CCN(c4ncccn4)CC3)c(C)o2)cc1C 1, O=C(O)c1ccc2c(c1)C(=O)N(NC(=O)c1ccc(O)cc1)C2=O 1.1, COC(=O)c1ccc(/C=N/OCC(=O)Nc2cc(F)ccc2F)cc1 1, CC(NC(=S)Nc1ccc(S(N)(=O)=O)cc1)c1ccc2c(c1)OCO2 (stereo not drawn) 1.1, Cc1ccc(NC(=S)N2CCN(c3ncccn3)CC2)cc1C 1.1, Cc1ccc(C(=O)O)cc1N1C(=O)CCCC1=O 1, Cn1cc(CN2CCCC(CO)C2)c(-c2ccc(Oc3ccccc3)cc2)n1 (stereo not drawn) 1.1, COC(=O)c1ccc(CSc2nnc(N)s2)o1 1, COc1ccc(CN2CCCC(C(=O)c3ccc(Cl)cc3)C2)cc1Cn1cncn1 (stereo not drawn) 1, O=C(CC1Nc2ccccc2NC1=O)Nc1ccccc1NC(=O)CC1Nc2ccccc2NC1=O (stereo not drawn) 0.9, CCN(CC(=O)NCCc1ccccc1)S(=O)(=O)c1ccc(C)cc1 1.1, Cc1nc(N2CCCCC2)sc1C=O 1, C=CCn1c(SCC(=O)CC(=O)OCC)nc2cc(C(=O)N3CCC(C(N)=O)CC3)ccc2c1=O 1, COC(=O)c1c(NC(C)=O)sc(C(=O)Nc2ccccc2OC)c1C 1, COc1cc(/C=N\NC(=O)c2nonc2N)c(OC)cc1Br 1, CCOC(=O)C1CCN(C(=O)/C=C/c2cc(OC)c(OC)c(OC)c2)CC1 1, COc1ccc(S(=O)(=O)NC(C)C)cc1C(=O)NC1CCCCC1 1.1, COc1ccccc1C1SCCN1C(=O)c1ccc([N+](=O)[O-])cc1 (stereo not drawn) 1, CSc1nc(-c2ccccc2)nc(C(Cl)Cl)n1 1.1, Cc1nc(-c2ccccc2)sc1C(=O)/C=C/N(C)C 0.9, COc1ccc(/C=C/C2=CC(C)(C)NC(=S)N2)c(OC)c1 1, COc1cc(OC)nc(N/N=C(\c2ccccc2)c2ccncc2)n1 1, CCn1ccnc1CN(C)Cc1nc(-c2ccc3c(c2)OCO3)no1 1, CCOC(=O)Cc1csc(SCC(=O)NC(C)C23CC4CC(CC(C4)C2)C3)n1 (stereo not drawn) 1, COc1ccc(C(=O)NC(=S)Nc2ccccc2N2CCN(S(C)(=O)=O)CC2)cc1OC 1.1, N#C/C(=C(/O)COC(=O)COc1ccc(Cl)cc1)c1nc2ccccc2[nH]1 1, O=C(Nc1ccc([N+](=O)[O-])cc1)C1CC12CCC2 (stereo not drawn) 1, COC(=O)c1c(C)oc2ccc(N(C(=O)Oc3ccccc3)S(=O)(=O)c3ccccc3)cc12 1.1, Cc1ccc(Cl)cc1NC(=S)N(CCN(C)C)Cc1cccs1 1.1, Cc1cc(/C=N/NC(N)=O)c(C)n1C1CCCCC1 1, COC(=O)C(C)N=Cc1ccccc1 (stereo not drawn) 1.1, CN(c1ccccc1)S(=O)(=O)c1ccc(Cl)c(C(=O)NCCc2c[nH]c3ccccc23)c1 1, COc1cccc(OC)c1C(=O)NC(=S)NCc1ccco1 1, CCn1c(/C=C/Nc2ccccc2)[n+](CC)c2ccc(C(=O)OCC(F)(F)F)cc21 1, CCOc1ccc(NC(=S)N2CCC(N(C)CC3CCCO3)CC2)cc1 (stereo not drawn) 1, Cc1nc(CN2CCN(C(=O)CCc3nnc(Cc4c[nH]c5ccccc45)o3)CC2)cs1 1, O=C(NCc1ccc(F)cc1)C(c1ccccc1)N(C(=O)c1csnn1)C1CC1 (stereo not drawn) 1.1, Cc1ccc(CC2S/C(=C(/C#N)C(=O)N3CCOCC3)N(c3ccccc3)C2=O)cc1 (stereo not drawn) 1.1, C/C=N/NC(=O)CCCC(=O)N/N=C/C 1, C/C(=N/NS(=O)(=O)c1ccccc1)c1ccc(NC(=O)C(F)(F)F)cc1 1, Cc1cc(OC(=O)c2ccccc2Cl)ccc1N1C(=O)CCC1=O 0.3, Cc1ccc(S(=O)(=O)N2CCN(CC(=O)N/N=C/c3ccc(Br)s3)CC2)cc1 1.1, O=C(c1ccc(S(=O)(=O)c2ccccc2)cc1)N1CCCCCC1 1, O=C1N/C(=C/c2cccs2)C(=O)N1Cc1ccc(F)cc1 1, CC1=CC=CN2C1=NC(=O)CC2(C)C(=O)N(CC(=O)NC1CCCC1)c1ccccc1C (stereo not drawn) 1.1, Cc1cc(C)n(CCNC(=O)CC2C(=O)NCCN2Cc2ccc(C)o2)n1 (stereo not drawn) 1, O=C(NNC(=S)NCCCN1CCOCC1)c1ccncc1 1.1, COc1cc(/C=C/C(=O)N2c3ccccc3Sc3ccc(C(F)(F)F)cc32)cc(OC)c1OC 1, CC(=O)Nc1ccc(NC(=S)NC(=O)c2ccc([N+](=O)[O-])c(C)c2)cc1 0.9, O=C(COC(=O)C1CCN(S(=O)(=O)c2ccc3c(c2)OCCO3)CC1)Nc1ccccc1OC(F)F 1, CCc1ccc(OCC(=O)OCC(=O)c2c(N)n(C)c(=O)n(C)c2=O)cc1 1.1, O=C(c1ccc(-c2ccccc2)cc1)C1CCCN(C(=O)c2cncs2)C1 (stereo not drawn) 1.1, O=C(CSC1CC(=O)N(CCc2ccccc2)C1=O)Nc1ccc(Cl)cc1 (stereo not drawn) 1, CC(=O)Nc1ccc(Nc2nc3c(S(=O)(=O)c4ccc(C)c(C)c4)nnn3c3ccccc23)cc1 1, COc1cccc(CNC(=O)Cc2csc(Nc3nc(=S)[nH]c4ccccc34)n2)c1 1.1
